# Assay results published in ChEMBL document CHEMBL2439964, “Identification of a series of 1,3,4-trisubstituted pyrazoles as novel hepatitis C virus entry inhibitors” (Bioorg Med Chem Lett, 2013).
# Assays:
# [1] = Selectivity index, ratio of CC50 for human HuH7 cells to EC50 for cell culture derived HCV; parameters: species or system Huh-7
# How it was run: (§1)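 Naïve Huh-7 cells in 384-well plates were given serially diluted compound, then infected with cell culture-derived HCV (HCVcc) at MOI 1. Live cells were analysed 72 h post-infection. EC50 came from 10-point dose-response in duplicate with quadruplicate measurements, or 5-point in duplicate for one series. CC50 came from automated per-well cell counts. SI = CC50/EC50.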
# [2] = Cytotoxicity against human HuH7 cells; type: cell-based, Huh-7; how it was run: as §1
# Hepatitis C virus = test: Antiviral activity against cell culture derived HCV infected in human HuH7 cells assessed as inhibition of viral replication after 72 hrs; type: functional, organism-based, Hepacivirus hominis; conditions: Huh-7, 72 h; how it was run: as §1
Structure (SMILES),EC50 (Hepatitis C virus) [µM],Ratio CC50/EC50 [1],CC50 [2] [µM]
CN1CCN(CCNCc2cn(-c3ccc(F)cc3F)nc2C(C)(C)C)CC1,11,>1.8,> 20
Cc1ccccc1CNc1nn(-c2ccc(F)cc2F)cc1CNCCN1CCN(C)CC1,4.3,>4.7,> 20
CN1CCN(CCNCc2cn(-c3ccc(F)cc3F)nc2-c2ccccc2Cl)CC1,3.3,>6.1,> 20
Cc1ccccc1-c1nn(-c2ccc(N)cc2)cc1CNCCN1CCN(C)CC1,10,>2,> 20
Cc1ccc(-c2nn(-c3ccc(F)cc3F)cc2CNCCN2CCN(C)CC2)cc1,0.81,>25,> 20
Cc1ccccc1-c1nn(-c2ccc(F)cc2F)cc1CNCCCN1CCN(C)CC1,2.2,>9,> 20
Cc1ccccc1-c1nn(-c2ccc(F)cc2F)cc1CNCCN(C)C,> 20,,> 20
Cc1cccc(-c2nn(-c3ccc(F)cc3F)cc2CNCCN2CCN(C)CC2)c1,1.7,>12,> 20
Cc1ccccc1-c1nn(-c2ccc(F)cc2F)cc1CN1CCN(c2ccccc2)CC1,> 20,,> 20
CN1CCN(CCNCc2cn(-c3ccc([N+](=O)[O-])cc3)nc2-c2ccc(C(F)(F)F)cc2)CC1,0.11,29,3.2
CCCN1CCC(CNCc2cn(-c3ccc(C(F)(F)F)cc3)nc2-c2ccc(Cl)cc2)CC1,0.29,6.7,1.9
Cc1ccccc1-c1nn(-c2ccc(F)cc2F)cc1CNCCN1CCN(C)CC1,2.8,>7.2,> 20
CN1CCN(CCCNCc2cn(-c3ccc([N+](=O)[O-])cc3)nc2-c2ccc(C(F)(F)F)cc2)CC1,0.12,41,4.9
Cc1ccccc1-c1nn(-c2ccc(F)cc2F)cc1CN1CCC(N2CCCCC2)CC1,7.5,>2.7,> 20
CN1CCN(CCCNCc2cn(-c3ccc(C(F)(F)F)cc3)nc2-c2ccc(C(F)(F)F)cc2)CC1,0.38,5.3,2
CCCN1CCC(CNCc2cn(-c3ccc([N+](=O)[O-])cc3)nc2-c2ccc(Cl)cc2)CC1,0.3,37,11

Structure (SMILES),EC50 (Hepatitis C virus) [µM],Ratio CC50/EC50 [1],CC50 [2] [µM]
COc1ccc(-c2nn(-c3ccc(F)cc3F)cc2CNCCN2CCN(C)CC2)cc1,2.1,>9.5,> 20
CN1CCN(CCNCc2cn(-c3ccc(F)cc3F)nc2-c2ccc(OC(F)(F)F)cc2)CC1,0.36,50,18
Cc1ccccc1-c1nn(-c2ccc([N+](=O)[O-])cc2)cc1CNCCN1CCN(C)CC1,0.49,>41,> 20
CN1CCN(CCNCc2cn(-c3ccc(F)cc3F)nc2-c2ccc(S(=O)(=O)N(C)C)cc2)CC1,1.8,>11,> 20
CCN(CC)CCCNCc1cn(-c2ccc(F)cc2F)nc1-c1ccccc1C,4.3,>4.6,> 20
CN1CCN(CCNCc2cn(-c3ccc(C(F)(F)F)cc3)nc2-c2ccc(OC(F)(F)F)cc2)CC1,0.44,6.9,3
Cc1ccccc1-c1nn(-c2ccc(Cl)cc2)cc1CNCCN1CCN(C)CC1,0.65,26,17
Cc1ccccc1-c1nn(-c2cccc(C(F)(F)F)c2)cc1CNCCN1CCN(C)CC1,0.91,20,18
CN1CCN(CCNCc2cn(-c3ccc(F)cc3F)nc2-c2ccccc2)CC1,1.6,>13,> 20
CSc1ccc(-n2cc(CNCCN3CCN(C)CC3)c(-c3ccccc3C)n2)cc1,0.67,25,17
Cc1ccccc1-c1nn(Cc2ccc(F)cc2)cc1CNCCN1CCN(C)CC1,10,>2,> 20
CN1CCN(CCCNCc2cn(-c3ccc(C(F)(F)F)cc3)nc2-c2ccc(Cl)cc2)CC1,0.36,6.9,2.5
Cc1c(CNCCN2CCN(C)CC2)c(-c2ccccc2)nn1-c1ccc(F)cc1,8.5,,> 20
Cc1ccccc1-c1nn(-c2ccc(F)cc2F)cc1CNC1CCN(S(C)(=O)=O)CC1,> 20,,> 20
Cc1ccccc1-c1nn(-c2ccc(F)cc2F)cc1CNCc1ccncc1,> 20,,> 20

# The next lines start with results.
EC50 (Hepatitis C virus) [µM],Structure (SMILES),Ratio CC50/EC50 [1],CC50 [2] [µM]
2.3,CCCN1CCC(CNCc2cn(-c3ccc(F)cc3F)nc2-c2ccccc2C)CC1,>8.8,> 20
> 20,Cc1ccccc1-c1nn(-c2ccc(F)cc2F)cc1CN1CCN(C(C)C)CC1,,> 20
> 20,Cc1ccccc1-c1nn(-c2ccc(F)cc2F)cc1CNCCCCO,,> 20
13,CN1CCN(CCNCc2cc(-c3ccccc3)nn2-c2ccc(F)cc2)CC1,,> 20
3,COCCN1CCC(CNCc2cn(-c3ccc(F)cc3F)nc2-c2ccccc2C)CC1,>6.7,> 20
0.49,CN1CCN(CCNCc2cn(-c3ccc(C(F)(F)F)cc3)nc2-c2ccc(C(F)(F)F)cc2)CC1,3.1,1.5
20,Cc1ccccc1-c1nn(-c2ccc(F)cc2F)cc1CNCCN1CCCCC1,>1,> 20
3.7,Cc1ccccc1-c1nn(-c2ccc(F)cc2)cc1CNCCN1CCN(C)CC1,>5.4,> 20
0.9,Cc1ccccc1-c1nn(-c2ccc(OC(F)(F)F)cc2)cc1CNCCN1CCN(C)CC1,19,17
0.75,CN1CCN(CCCNCc2cn(-c3ccc(C(F)(F)F)cc3)nc2-c2ccc(OC(F)(F)F)cc2)CC1,3.1,2.3
> 20,CN1CCN(CCNC(=O)c2cn(-c3ccc(F)cc3F)nc2-c2ccccc2Cl)CC1,,> 20
0.29,CN1CCN(CCNCc2cn(-c3ccc([N+](=O)[O-])cc3)nc2-c2ccc(Cl)cc2)CC1,17,5
> 20,CCOC(=O)Cn1cc(CNCCN2CCN(C)CC2)c(-c2ccccc2C)n1,,> 20
0.58,CN1CCN(CCNCc2cn(-c3ccc(F)cc3F)nc2-c2cccc(Cl)c2)CC1,26,15
7.5,Cc1ccccc1-c1nn(Cc2ccccc2)cc1CNCCN1CCN(C)CC1,>2.3,> 20
> 20,Cc1ccccc1-c1nn(C(C)C)cc1CNCCN1CCN(C)CC1,,> 20
1.2,CN1CCN(CCNCc2cn(-c3ccc(F)cc3F)nc2C2CCCCC2)CC1,>17,> 20
> 20,Cc1ccccc1-c1nn(-c2ccc(F)cc2F)cc1CNCCN1CCOCC1,,> 20
